Results published in ChEMBL document CHEMBL1136025, “Inhibition of ADP-triggered blood platelet aggregation by diadenosine polyphosphate analogues” (Bioorg Med Chem Lett, 2002).

species on record: Homo sapiens; assay: The inhibitory concentration for the inhibition of ADP-Triggered Blood Platelet Aggregation; assay type: functional
Outline: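 Human citrated PRP from unmedicated healthy donors (200g, 10 min, rt spin); PPP from 1000g, 20 min. Serial dilutions in phosphate buffer pH 7.4 preincubated with PRP 30 min at rt, then ADP added. Aggregation followed 10 min at 37 °C, absorbance 595 nm every 30 s with shaking; buffer and PPP-only controls; AMP as positive control.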

| SMILES | IC50 |
| --- | --- |
| Nc1ncnc2c1ncn2[C@@H]1O[C@H](COP(O)(=S)OCP(=O)(O)COP(O)(=S)OC[C@H]2O[C@@H](n3cnc4c(N)ncnc43)[C@H](O)[C@@H]2O)[C@@H](O)[C@H]1O (stereo partly specified) | 40 µM |
| Nc1ncnc2c1ncn2[C@@H]1O[C@H](COP(=S)(S)OCP(=O)(O)COP(=S)(S)OC[C@H]2O[C@@H](n3cnc4c(N)ncnc43)[C@H](O)[C@@H]2O)[C@@H](O)[C@H]1O (stereo partly specified) | 10 µM |
| Nc1ncnc2c1ncn2[C@@H]1O[C@H](COP(O)(=S)OC(C(=O)O)C(OP(O)(=S)OC[C@H]2O[C@@H](n3cnc4c(N)ncnc43)[C@H](O)[C@@H]2O)C(=O)O)[C@@H](O)[C@H]1O (stereo partly specified) | 75 µM |
| Nc1ncnc2c1ncn2[C@@H]1O[C@H](COP(O)(=S)OCC(OP(O)(O)=S)OP(O)(=S)OC[C@H]2O[C@@H](n3cnc4c(N)ncnc43)[C@H](O)[C@@H]2O)[C@@H](O)[C@H]1O (stereo partly specified) | > 160 µM |
| Nc1ncnc2c1ncn2[C@@H]1O[C@H](COP(=O)(O)OCP(=O)(O)COP(=O)(O)OC[C@H]2O[C@@H](n3cnc4c(N)ncnc43)[C@H](O)[C@@H]2O)[C@@H](O)[C@H]1O | 80 µM |
| Nc1ncnc2c1ncn2[C@@H]1O[C@H](COP(O)(=S)OCP(=O)(O)COP(O)(O)=S)[C@@H](O)[C@H]1O (stereo partly specified) | 13 µM |
